Measurements as given in ChEMBL document CHEMBL2093137, “WHO-TDR NTD Screening”.
Converted amounts (≈) assume the structure as drawn.

How the values were obtained:
[1] = WHO-TDR: Cytotoxicity; format: toxicity, cell-based; conditions: human, MRC5 cells
[2] = test system: Plasmodium falciparum K1; test: WHO-TDR: Malaria; format: functional, organism-based, Homo sapiens; conditions: Erythrocyte
How it was run: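 Life Chemicals supplied the diverse library of 10,000 compounds, which had been filtered for drug-likeness and reactive groups. Each was screened against the K1 strain of Plasmodium falciparum at its intra-erythrocytic stage in human red blood cells, using previously published standard procedures and a reference drug as positive control. The table reports IC50 for antiplasmodial potency.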

[3] = test system: Trypanosoma cruzi; test: WHO-TDR: Chagas disease; format: functional, organism-based, Homo sapiens; conditions: MRC5
How it was run: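 A diverse library of 10,000 compounds from Life Chemicals, filtered for drug-likeness and reactive groups, was screened against intracellular amastigotes of Trypanosoma cruzi Tulahuen CL2 beta-galactosidase strain. The parasites were grown in MRC-5SV2 human lung fibroblast host cells, and a reference drug served as positive control under previously published standard procedures. Antiparasitic potency is given as IC50.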

[4] = test system: Trypanosoma brucei brucei; test: WHO-TDR: Human African Trypanosomiasis (HAT); format: functional, organism-based; conditions: Squib-427
How it was run: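 Following previously published standard procedures, with reference drugs as positive controls, a whole-organism assay was run against bloodstream-form Trypanosoma brucei, Squib 427 strain. The compounds, 10,000 in all, came from a diverse Life Chemicals library filtered for drug-likeness and reactive groups. Reported values are IC50 for antiparasitic potency.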

[5] = test system: Leishmania infantum; test: WHO-TDR: Leishmaniasis; format: functional, organism-based, Mus musculus; conditions: Macrophage
How it was run: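 IC50 values describe antiparasitic potency in this whole-organism screen. Leishmania infantum MHOM/MA(BE)/67 amastigotes were tested inside murine peritoneal macrophages against a 10,000-compound diverse Life Chemicals library. A reference drug served as positive control.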

[6] = test system: Schistosoma mansoni; test: WHO-TDR: Schistosomiasis; format: functional; set-up: concentration or dose not given beside the values
How it was run: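 Whole-organism screen of a 10,000-compound diverse library from Life Chemicals, filtered for drug-likeness and reactive groups, against larval and/or adult worms of Schistosoma mansoni Puerto Rican strain. The assay followed previously published standard procedures, with a reference drug as positive control. Activity is reported as percent inhibition and as IC50.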

[7] = test system: Onchocerca ochengi; test: WHO-TDR: Onchocerciasis; format: functional; set-up: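 at 12.5 µM on microfilariae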
How it was run: (§1)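 Whole-organism screen of a 10,000-compound diverse library from Life Chemicals, filtered for drug-likeness and reactive groups, against microfilariae of Onchocerca ochengi or Onchocerca lienalis, used as animal-pathogen stand-ins for the human parasite. The assay followed previously published standard procedures, with reference drugs as positive controls. Activity is reported as percent inhibition and as IC50.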

[8] = test system: Brugia malayi; test: WHO-TDR: Lymphatic Filariasis; format: functional; set-up: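 tested at 10 µM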
How it was run: as §1, with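 “Brugia malayi microfilariae.” for “microfilariae of Onchocerca ochengi or Onchocerca lienalis, used as animal-pathogen stand-ins for the human parasite.”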

| IC50 [2] | IC50 [4] | IC50 [5] | Compound | IC50 [1] | IC50 [3] | % Inhibition [6] | % Inhibition [7] | % Inhibition [8] |
| --- | --- | --- | --- | --- | --- | --- | --- | --- |
| > 12.7 µg/mL | > 12.7 µg/mL | > 12.7 µg/mL | CCOc1ncccc1C(=O)N1CCN(c2ccc(-c3ccc(Cl)cc3)nn2)CC1 | > 12.7 µg/mL | 8.92 µg/mL (≈ 21 µM) | 100% | 0% | 0% |
| 0.731 µg/mL (≈ 2.08 µM) | 0.409 µg/mL (≈ 1.16 µM) | 0.341 µg/mL (≈ 0.97 µM) | O=C(CC1CCCC1)N1CCN(c2ccc(-c3ccccn3)nn2)CC1 | 5.57 µg/mL (≈ 15.9 µM) | 0.466 µg/mL (≈ 1.33 µM) | 33.3% | 0% | 33.33% |
| > 12 µg/mL | > 12 µg/mL | 0.388 µg/mL (≈ 0.971 µM) | O=S(=O)(c1cccc(F)c1)N1CCN(c2ccc(-c3ccncc3)nn2)CC1 | > 12 µg/mL | > 12 µg/mL | 0% | 0% | 33.33% |
| 2.48 µg/mL (≈ 5.62 µM) | > 13.2 µg/mL | 0.429 µg/mL (≈ 0.972 µM) | COc1ccc(S(=O)(=O)N2CCN(c3ccc(-c4ccncc4)nn3)CC2)c(OC)c1 | > 13.2 µg/mL | 5.69 µg/mL (≈ 12.9 µM) | 0% | 0% | 33.33% |
| > 9.58 µg/mL | > 9.58 µg/mL | > 9.58 µg/mL | CS(=O)(=O)N1CCN(c2ccc(-c3ccccn3)nn2)CC1 | > 9.58 µg/mL | 0.22 µg/mL (≈ 0.689 µM) | 0% | 0% | 0% |
| > 12.7 µg/mL | > 12.7 µg/mL | > 12.7 µg/mL | O=S(=O)(c1ccc(Cl)s1)N1CCN(c2ccc(-c3ccccn3)nn2)CC1 | > 12.7 µg/mL | 0.438 µg/mL (≈ 1.04 µM) | 0% | 0% | 0% |
| > 12.9 µg/mL | > 12.9 µg/mL | 0.418 µg/mL (≈ 0.971 µM) | COc1ccc(C)cc1S(=O)(=O)N1CCN(c2ccc(-c3cccs3)nn2)CC1 | > 12.9 µg/mL | > 12.9 µg/mL | 0% | 0% | 0% |
| > 11.6 µg/mL | > 11.6 µg/mL | 0.376 µg/mL (≈ 0.97 µM) | O=S(=O)(c1cccnc1)N1CCN(c2ccc(-c3cccs3)nn2)CC1 | > 11.6 µg/mL | > 11.6 µg/mL | 0% | 0% | 50% |
| > 11.3 µg/mL | > 11.3 µg/mL | > 11.3 µg/mL | O=C(Nc1ccc(F)cc1)Nc1cccc(-c2ccc(N3CCCC3)nn2)c1 | > 11.3 µg/mL | > 11.3 µg/mL | 0% | 100% | 0% |
| > 10 µg/mL | > 10 µg/mL | > 10 µg/mL | COc1ccc(-c2cccc(NC(=O)Nc3ccc(C)cc3)c2)nn1 | > 10 µg/mL | 7.36 µg/mL (≈ 22 µM) | 58.3% | 100% | 0% |
| > 9.4 µg/mL | 0.383 µg/mL (≈ 1.22 µM) | > 9.4 µg/mL | Cc1ccc(C(=O)Nc2nnc(Cc3cccs3)o2)cc1C | > 9.4 µg/mL | 3.01 µg/mL (≈ 9.61 µM) | 25% | 0% | 50% |
| > 10.8 µg/mL | 0.342 µg/mL (≈ 0.949 µM) | > 10.8 µg/mL | O=C(Nc1nnc(Cc2cccs2)o1)c1cc(Cl)sc1Cl | 0.967 µg/mL (≈ 2.68 µM) | 0.632 µg/mL (≈ 1.75 µM) | 0% | 0% | 0% |
| > 10.4 µg/mL | 3.35 µg/mL (≈ 9.71 µM) | 0.336 µg/mL (≈ 0.973 µM) | CCSc1ccccc1C(=O)Nc1nnc(Cc2cccs2)o1 | 9.48 µg/mL (≈ 27.5 µM) | 3.48 µg/mL (≈ 10.1 µM) | 33.3% | 0% | 0% |
| > 12 µg/mL | 5.07 µg/mL (≈ 12.6 µM) | > 12 µg/mL | O=C(Cc1csc(SCC(=O)c2ccccc2)n1)NCCC1=CCCCC1 | > 12 µg/mL | 3.65 µg/mL (≈ 9.11 µM) | 33.3% | 100% | 0% |
| > 8.77 µg/mL | > 8.77 µg/mL | 0.284 µg/mL (≈ 0.971 µM) | NC(=O)Cc1csc(SCC(=O)c2ccccc2)n1 | > 8.77 µg/mL | > 8.77 µg/mL | 16.7% | 0% | 0% |
| > 10.7 µg/mL | > 10.7 µg/mL | 0.345 µg/mL (≈ 0.971 µM) | CCOC(=O)c1sc(-c2ccccc2)cc1NC(=O)c1ccnn1C | > 10.7 µg/mL | > 10.7 µg/mL | 0% | 0% | 0% |

| IC50 [2] | IC50 [4] | IC50 [5] | Compound | IC50 [1] | IC50 [3] | % Inhibition [6] | % Inhibition [7] | % Inhibition [8] |
| --- | --- | --- | --- | --- | --- | --- | --- | --- |
| > 9.85 µg/mL | 0.315 µg/mL (≈ 0.959 µM) | 3.19 µg/mL (≈ 9.71 µM) | Cn1nccc1C(=O)Nc1nc2c(s1)CSc1ccccc1-2 | 0.145 µg/mL (≈ 0.442 µM) | 2.05 µg/mL (≈ 6.23 µM) | 100% | 100% | 0% |
| > 9.79 µg/mL | 3.17 µg/mL (≈ 9.71 µM) | 3.17 µg/mL (≈ 9.71 µM) | Cn1nccc1C(=O)Nc1sc(-c2ccccc2)cc1C(N)=O | 8.31 µg/mL (≈ 25.4 µM) | 6.26 µg/mL (≈ 19.2 µM) | 100% | 0% | 0% |
| > 13.2 µg/mL | > 13.2 µg/mL | 0.428 µg/mL (≈ 0.972 µM) | COc1ccc(-c2ccc(N3CCN(C(=O)c4c(F)cccc4F)CC3)nn2)cc1OC | > 13.2 µg/mL | > 13.2 µg/mL | 8.3% | 0% | 0% |
| > 14.7 µg/mL | 6.68 µg/mL (≈ 13.6 µM) | 0.475 µg/mL (≈ 0.971 µM) | O=C(Nc1nnc(-c2ccc(Br)s2)o1)C1CCCN1S(=O)(=O)c1cccs1 (stereo not drawn) | > 14.7 µg/mL | > 14.7 µg/mL | 8.3% | 0% | 0% |
| > 14.5 µg/mL | 4.75 µg/mL (≈ 9.83 µM) | 4.69 µg/mL (≈ 9.71 µM) | CN(C1CC1)S(=O)(=O)c1ccc(C(=O)Nc2nnc(-c3ccc(Br)s3)o2)cc1 | 3.91 µg/mL (≈ 8.09 µM) | 4.76 µg/mL (≈ 9.85 µM) | 0% | 100% | 0% |
| > 11 µg/mL | > 11 µg/mL | > 11 µg/mL | Cc1cc(C(=O)Nc2nnc(-c3ccc(Br)s3)o2)nn1C | 3.2 µg/mL (≈ 8.68 µM) | > 11 µg/mL | 8.3% | 100% | 0% |
| > 10.2 µg/mL | > 10.2 µg/mL | 0.331 µg/mL (≈ 0.97 µM) | O=C(Nc1nnc(-c2ccc(Br)s2)o1)c1ccno1 | > 10.2 µg/mL | > 10.2 µg/mL | 16.7% | 0% | 0% |
| > 9.88 µg/mL | > 9.88 µg/mL | > 9.88 µg/mL | COc1ccc(-c2nnc(NC(=O)c3ccn(C)n3)o2)cc1OC | 1.41 µg/mL (≈ 4.28 µM) | > 9.88 µg/mL | 25% | 100% | 0% |
| > 12.1 µg/mL | > 12.1 µg/mL | 0.391 µg/mL (≈ 0.971 µM) | COc1ccc(OC)c2sc(N(CC3CCCO3)C(=O)c3ccn(C)n3)nc12 (stereo not drawn) | > 12.1 µg/mL | > 12.1 µg/mL | 16.7% | 0% | 0% |
| > 11.4 µg/mL | > 11.4 µg/mL | 0.37 µg/mL (≈ 1.07 µM) | CCn1ccnc1N1CCN(C(=O)c2cccc(OC)c2OC)CC1 | > 11.4 µg/mL | > 11.4 µg/mL | 8.3% | 0% | 0% |
| 4.25 µg/mL (≈ 10.7 µM) | 4.21 µg/mL (≈ 10.6 µM) | 2.56 µg/mL (≈ 6.45 µM) | Cc1ccc(-n2ccnc2N2CCN(C(=O)c3ccc4ccccc4c3)CC2)cc1 | 2.65 µg/mL (≈ 6.67 µM) | 2.67 µg/mL (≈ 6.73 µM) | 8.3% | 100% | 0% |
| 6.82 µg/mL (≈ 18.3 µM) | 4.07 µg/mL (≈ 10.9 µM) | > 12.3 µg/mL | Cc1ccc(-n2ccnc2N2CCN(C(=O)/C=C\c3ccccc3)CC2)cc1 | > 12.3 µg/mL | 3.88 µg/mL (≈ 10.4 µM) | 25% | 100% | 0% |
| > 12.5 µg/mL | > 12.5 µg/mL | > 12.5 µg/mL | COc1ccccc1C(=O)N1CCN(c2nccn2-c2ccccc2F)CC1 | > 12.5 µg/mL | > 12.5 µg/mL | 25% | 100% | 0% |
| 6.13 µg/mL (≈ 14.4 µM) | 4.5 µg/mL (≈ 10.5 µM) | 4.5 µg/mL (≈ 10.5 µM) | COc1cc(OC)cc(C(=O)N2CCN(c3nccn3-c3cccc(Cl)c3)CC2)c1 | > 13.9 µg/mL | 4.18 µg/mL (≈ 9.78 µM) | 0% | 100% | 0% |
| > 13.2 µg/mL | 3.83 µg/mL (≈ 9.51 µM) | 4.27 µg/mL (≈ 10.6 µM) | O=C(c1ccc(F)c(F)c1)N1CCN(c2nccn2-c2cccc(Cl)c2)CC1 | > 13.2 µg/mL | 11.4 µg/mL (≈ 28.2 µM) | 0% | 100% | 0% |
